In one assay the test system is HL-60. As to the kind of experiment: Cytotoxicity against human HL60 cells assessed as inhibition of cell growth after 72 hrs by MTT assay. Type of assay: functional, cell-based. The note with it: HL-60, 72 h. The procedure, abridged: (§1)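 Exponentially growing cells were exposed 72 h to compounds diluted from a 10 mM DMSO stock into serum-free medium. Growth was read by colorimetric MTT. Leukaemia/lymphoma lines (K562, HL-60, Jurkat, Raji) were grown in RPMI 1640; MCF-7, MDA-MB 231, HeLa, A549 and normal MRC-5 fibroblasts in DMEM; 37 °C, 5% CO2.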

The next assay concerns MDA-MB-231. Put plainly: Cytotoxicity against human MDA-MB-231 cells assessed as inhibition of cell growth after 72 hrs by MTT assay. The note with it: MDA-MB-231, 72 h. Type of assay: functional, cell-based. For orientation: Tetrazolium dyes change colour on reduction, which living cells bring about.
The next assay deals with MRC5. As to the kind of experiment: Cytotoxicity against human MRC5 cells assessed as inhibition of cell growth after 72 hrs by MTT assay. In kind it is cell-based. The note with it: MRC5, 72 h.
In assay [1] the test system is K562. As to the kind of experiment: Cell cycle arrest in human K562 cells assessed as accumulation at sub-G1 phase at IC50 after 72 hrs by propidium iodide staining based flow cytometry (reference value: 1.84%). Type of assay: functional. For orientation: In flow cytometry, cells or beads pass a laser one at a time.
Assay [2] relates to K562. As to the kind of experiment: Cell cycle arrest in human K562 cells assessed as accumulation at G0/G1 phase at IC50 after 72 hrs by propidium iodide staining based flow cytometry (reference value: 47.51%). In kind it is functional.
In assay [3] the test system is K562. As to the kind of experiment: Cell cycle arrest in human K562 cells assessed as accumulation at S phase at IC50 after 72 hrs by propidium iodide staining based flow cytometry (reference value: 26.52%). In kind it is functional.
Assay [4] has as its system K562. As to the kind of experiment: Cell cycle arrest in human K562 cells assessed as accumulation at G2/M phase at IC50 after 72 hrs by propidium iodide staining based flow cytometry (reference value: 24.13%). Type of assay: functional.
Assay [5] concerns K562. As to the kind of experiment: Induction of apoptosis in human K562 cells assessed as apoptotic cells at IC50 after 72 hrs by Annexin V-FITC/propidium iodide staining based flow cytometry relative to control. In kind it is functional. The procedure, abridged: (§2)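 K562 cells seeded at 5 × 10⁵ per well, treated 72 h at each compound's IC₅₀ level. Viability was checked by trypan blue exclusion. Viable cells were double-stained with Annexin V-FITC and propidium iodide and analysed by flow cytometry. Results are given as specific apoptosis or specific necrosis (%) relative to untreated cells.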

Assay [6] deals with K562. Put plainly: Induction of apoptosis in human K562 cells assessed as necrotic cells at IC50 after 72 hrs by Annexin V-FITC/propidium iodide staining based flow cytometry relative to control. Type of assay: functional. The procedure, abridged:
as §2

For assay [7], the system named is K562. Put plainly: Up regulation of Bcl-2 expression in human K562 cells at IC50 measured after 72 hrs by Western blot analysis. In kind it is functional, cell-based. (In western blotting, separated proteins are transferred to a membrane and probed.)
The subject of assay [8] is K562. Put plainly: Up regulation of Bax expression in human K562 cells at IC50 measured after 72 hrs by Western blot analysis. Type of assay: functional, cell-based.
Assay [9] relates to K562. As to the kind of experiment: Up regulation of cleaved PARP expression in human K562 cells at IC50 measured after 72 hrs by Western blot analysis. Type of assay: functional, cell-based.
In assay [10] the test system is K562. Put plainly: Cytotoxicity against human K562 cells assessed as inhibition of cell growth after 72 hrs by MTT assay. Conditions: K562, 72 h. Type of assay: functional, cell-based.
For another assay, the system named is Jurkat. As to the kind of experiment: Cytotoxicity against human Jurkat cells assessed as inhibition of cell growth after 72 hrs by MTT assay. Type of assay: functional, cell-based. The procedure, abridged:
as §1

The subject of another assay is Raji. As to the kind of experiment: Cytotoxicity against human Raji cells assessed as inhibition of cell growth after 72 hrs by MTT assay. In kind it is functional, cell-based.
The subject of a further assay is MCF7. Put plainly: Cytotoxicity against human MCF7 cells assessed as inhibition of cell growth after 72 hrs by MTT assay. Type of assay: functional, cell-based. Conditions: MCF7, 72 h. The procedure, abridged: as §1
For another assay, the system named is HeLa. Put plainly: Cytotoxicity against human HeLa cells assessed as inhibition of cell growth after 72 hrs by MTT assay. Type of assay: functional, cell-based.
Assay [11] concerns A549. As to the kind of experiment: Cytotoxicity against human A549 cells assessed as inhibition of cell growth after 72 hrs by MTT assay. In kind it is functional, cell-based. The note with it: A549, 72 h.
For assay [12], the system named is K562. Put plainly: Down regulation of Bcl-2 expression in human K562 cells at IC50 measured after 72 hrs by Western blot analysis. Type of assay: functional, cell-based.
Assay [13] deals with K562. Put plainly: Cell cycle arrest in human K562 cells assessed as increase in accumulation at sub-G1 phase at IC50 after 72 hrs by propidium iodide staining based flow cytometry relative to control. In kind it is functional.
For assay [14], the system named is K562. Put plainly: Down regulation of Bax expression in human K562 cells at IC50 measured after 72 hrs by Western blot analysis. In kind it is functional, cell-based.
The test system of assay [15] is K562. As to the kind of experiment: Up regulation of Caspase-3 precursor expression in human K562 cells at IC50 measured after 72 hrs by Western blot analysis. Type of assay: functional, cell-based.
Assay [16] has as its system K562. As to the kind of experiment: Up regulation of active Caspase-3 expression in human K562 cells at IC50 measured after 72 hrs by Western blot analysis. Type of assay: functional, cell-based.
The test system of assay [17] is A549. Put plainly: Potency index, ratio of doxorubicin IC50 to test compound IC50 for human A549 cells. In kind it is functional.

pIC50: −log10 of the molar value. Activity calls are given as the source filed them. The rule behind the calls is not given here. Some results are limits rather than exact numbers.

By pIC50 is commonly meant the IC50 on a negative log10 scale, so that one unit is a factor of ten.

As to `O=C1C[C@H]2O[C@H]([C@H](O)c3ccccc3)[C@H](O)[C@H]2O1`, the pIC50 in the assay on HL-60 is < 4.00; in the assay with MDA-MB-231 it was 4.12; with MRC5, < 4.00. Besides, the Activity with K562 [1] was 2.16%; in the assay with K562 [2] it was 52.47%; in the assay on K562 [3], 21.03%; with K562 [4], 24.34%; with K562 [5] it was -0.36%; in the assay with K562 [6], -0.31%. Moreover, the result with K562 [7], in the assay with K562 [8] and with K562 [9] was Active.

With `CO[C@@H]1[C@H]2OC(=O)C[C@H]2O[C@@H]1[C@H](O)c1ccccc1`, the pIC50 in the assay with K562 [10] is 5.27; in the assay with HL-60, 4.60; with Jurkat, 4.60; in the assay with Raji, 5.06; in the assay on MCF7 it was 5.39; with MDA-MB-231, 4.54. In addition, the pIC50 in the assay with HeLa was 5.06; in the assay on A549 [11] it was 4.63; with MRC5, < 4.00. Besides, the Activity in the assay with K562 [1] is on record as 1.82%; in the assay with K562 [2] it was 47.34%; with K562 [3] it was 26.52%; in the assay with K562 [4], 24.32%; in the assay with K562 [5] it was 2.69%; in the assay with K562 [6], -0.54%. The result with K562 [12], in the assay with K562 [8] and in the assay on K562 [9] was Active.

Take `CO[C@@H]1[C@H]2OC(=O)C[C@H]2O[C@@H]1[C@@H](O)c1ccccc1`: the pIC50 with K562 [10] was 5.07; in the assay with HL-60, 4.72; with Jurkat, 4.81; in the assay on Raji, 4.91; with MCF7, 4.90; in the assay with MDA-MB-231, 4.45. Also, the values for the pIC50 in the assay on HeLa, with A549 [11] and in the assay with MRC5 were 4.96, 4.42 and < 4.00, respectively. Further, the Activity with K562 [1] came out at 28.67%; in the assay with K562 [2], 35.04%; with K562 [3], 15.08%; in the assay with K562 [4] it was 21.21%; in the assay on K562 [5], 55.48%; with K562 [6] it was 2.57%. The “fold change (FC)” value with K562 [13] came to 15.5. Moreover, the result in the assay with K562 [12], in the assay with K562 [14] and in the assay with K562 [9] was Active.

`CO[C@@H]1[C@H]2OC(=O)C[C@H]2O[C@@H]1C(O)(c1ccccc1)c1ccccc1`: the pIC50 with K562 [10] was 4.54; in the assay on HL-60, 5.63; with Jurkat it was 5.01; in the assay with Raji, 4.72; in the assay with MCF7 it was 4.94; with MDA-MB-231, 4.29. In addition, the results for the pIC50 in the assay on HeLa, in the assay on A549 [11] and with MRC5 were 4.90, 4.82 and < 4.00, respectively. Moreover, the Activity in the assay on K562 [1] is listed as 10.13%; in the assay on K562 [2], 43.35%; in the assay with K562 [3], 17.77%; with K562 [4], 28.75%; with K562 [5] it was 33.41%; in the assay with K562 [6], 8.73%. Also, the “fold change (FC)” value in the assay on K562 [13] is recorded as 5.5. Further, the result in the assay on K562 [7], with K562 [8], with K562 [15], in the assay on K562 [16] and in the assay on K562 [9] was Active.

Take `CO[C@@H]1[C@H]2OC(=O)C[C@H]2O[C@@H]1[C@H](OC)c1ccccc1`: the pIC50 in the assay on K562 [10] is 4.83; in the assay with HL-60, 5.66; with Jurkat, 5.63; in the assay on Raji, 4.91; in the assay with MCF7 it was < 4.00; with MDA-MB-231 it was 5.87. Besides, the pIC50 is 4.25 in the assay on HeLa, 4.58 in the assay with A549 [11] and < 4.00 in the assay on MRC5. Besides, the Activity in the assay with K562 [1] is listed as 6.36%; with K562 [2] it was 44.86%; with K562 [3] it was 20.48%; in the assay on K562 [4], 28.3%; with K562 [5], 4.32%; in the assay with K562 [6], 0.11%. In the assay on K562 [13], the “fold change (FC)” value is recorded as 3.5. The outcome with K562 [7], in the assay on K562 [8], with K562 [15], with K562 [16] and in the assay on K562 [9] was Active.

Regarding `CO[C@@H](c1ccccc1)[C@H]1O[C@@H]2CC(=O)O[C@@H]2[C@H]1O`, the pIC50 is 4.94 in the assay with K562 [10]; 5.79 with HL-60; 4.90 in the assay on Jurkat; 4.68 in the assay on Raji; < 4.00 in the assay with MCF7; 6.89 in the assay on MDA-MB-231. For the same compound, the pIC50 is 5.07 with HeLa, 5.27 with A549 [11] and < 4.00 with MRC5. For the same compound, the Activity in the assay with K562 [1] amounted to 6.03%; in the assay on K562 [2], 53.39%; with K562 [3], 19.68%; with K562 [4], 20.9%; in the assay on K562 [5], 11.17%; with K562 [6], 0.55%. Also, the “fold change (FC)” value with K562 [13] is given as 3. Moreover, the result in the assay with K562 [12], with K562 [14] and in the assay with K562 [9] was Active.

On to `CO[C@@H]1[C@H]2OC(=O)C[C@H]2O[C@@H]1[C@@H](OC)c1ccccc1`, for which the pIC50 in the assay with K562 [10] is 5.03; in the assay on HL-60 it was 5.36; with Jurkat, 5.77; in the assay with Raji, 4.98; in the assay on MCF7, < 4.00; with MDA-MB-231, 5.58. Also, the pIC50 is 4.05 with HeLa, 4.60 with A549 [11] and 4.06 with MRC5. The Activity with K562 [1] is given as 2.4%; in the assay with K562 [2], 48.59%; with K562 [3] it was 22.66%; in the assay on K562 [4], 26.35%; in the assay on K562 [5] it was 1.7%; with K562 [6] it was -0.44%. Besides, the outcome with K562 [7], with K562 [8], in the assay with K562 [15] and with K562 [9] was Active.

For the compound `CO[C@@H]1[C@H]2OC(=O)C[C@H]2O[C@@H]1C(=O)c1ccccc1`, the pIC50 was 4.65 with K562 [10]; 4.95 in the assay with HL-60; 5.05 with Jurkat; 4.59 with Raji; 5.46 in the assay with MCF7; 4.39 with MDA-MB-231. Further, the pIC50 in the assay on HeLa was 5.19; in the assay with A549 [11], 5.59; in the assay with MRC5, < 4.00. In the assay with A549 [17], the “Ratio IC50” value amounted to 2. For the same compound, the Activity with K562 [1] was 1.33%; in the assay on K562 [2] it was 45.46%; in the assay with K562 [3], 23.68%; with K562 [4], 29.53%; with K562 [5], 2.1%; in the assay on K562 [6], -0.59%. The outcome in the assay with K562 [7], in the assay with K562 [8], in the assay on K562 [15] and in the assay on K562 [9] was Active.

The values are drawn from ChEMBL document CHEMBL4368873, “Novel O-methyl goniofufurone and 7-epi-goniofufurone derivatives: synthesis, in vitro cytotoxicity and SAR analysis” (Medchemcomm, 2018).
